Neddyl block: cullin neddylation inhibition. P61081+Q13564. TR-FRET cullin neddylation, biochemical. inhibition, % at 25 µM. 360,000 compounds, 0.58% hits. AID 651699; in the data active means inhibition above about 36%
Efflux pump mplx: antifungal efflux pump inhibition, Nile Red retention | S. cerevisiae Candida pump triplex | inhibition, % at 10 µM | 330,000 compounds, 0.44% hits | AID 485275;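 active means plate passing quality check with inhibition over a set limit, or well fluorescence over plate mean plus 4 SD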;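 further: Nile Red retained in pooled yeast measured as flow cytometry median fluorescence; 0% = buffer negative control and 100% = Enniatin B positive control; higher means more Nile Red kept so more efflux inhibition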
Arr AP2 block: blocks beta-arrestin peptide binding to AP2 adaptin; FITC-arrestin peptide / GST-AP2 beads, flow cytometry; AP2 beta2 appendage carries R879A mutation; 340,000 compounds, 0.31% hits; inhibition, % at 10 µM;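 active means inhibition above a set limit, near 3 SD of compounds lacking own fluorescence, cut at about 54% in these data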;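 further: plate controls were DMSO wells for no effect and 5 µM unlabelled arrestin peptide for full effect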
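Material – AP2 appendage R879A on GSH beads · Buffer or medium – PBS with 0.05% Tween 20 and 0.1% BSA · Probe or stimulus – fluorescein-tagged arrestin peptide at 50 nM final · Incubation – compound with beads 12 min RT, then probe 1 h RT · Detection – high-throughput flow cytometry of beads, ex 488, em 535 nm · Evaluation – percent response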
DSG3 Ab inh: human desmoglein-3 autoantibody binding inhibition. 310,000 compounds, 0.48% hits. P32926. DSG3-coupled beads, scFv-anti-DSG3-GFP binding, flow cytometry; stronger effect = lower value. AID 588358. binding (percent of control), % at 10 µM;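 active means binding more than 3 SD below its plate's average and above zero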;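 further: hits lower antibody fragment binding to DSG3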
Target sequence (P32926 whole entry, looked up, the tested form may be a part): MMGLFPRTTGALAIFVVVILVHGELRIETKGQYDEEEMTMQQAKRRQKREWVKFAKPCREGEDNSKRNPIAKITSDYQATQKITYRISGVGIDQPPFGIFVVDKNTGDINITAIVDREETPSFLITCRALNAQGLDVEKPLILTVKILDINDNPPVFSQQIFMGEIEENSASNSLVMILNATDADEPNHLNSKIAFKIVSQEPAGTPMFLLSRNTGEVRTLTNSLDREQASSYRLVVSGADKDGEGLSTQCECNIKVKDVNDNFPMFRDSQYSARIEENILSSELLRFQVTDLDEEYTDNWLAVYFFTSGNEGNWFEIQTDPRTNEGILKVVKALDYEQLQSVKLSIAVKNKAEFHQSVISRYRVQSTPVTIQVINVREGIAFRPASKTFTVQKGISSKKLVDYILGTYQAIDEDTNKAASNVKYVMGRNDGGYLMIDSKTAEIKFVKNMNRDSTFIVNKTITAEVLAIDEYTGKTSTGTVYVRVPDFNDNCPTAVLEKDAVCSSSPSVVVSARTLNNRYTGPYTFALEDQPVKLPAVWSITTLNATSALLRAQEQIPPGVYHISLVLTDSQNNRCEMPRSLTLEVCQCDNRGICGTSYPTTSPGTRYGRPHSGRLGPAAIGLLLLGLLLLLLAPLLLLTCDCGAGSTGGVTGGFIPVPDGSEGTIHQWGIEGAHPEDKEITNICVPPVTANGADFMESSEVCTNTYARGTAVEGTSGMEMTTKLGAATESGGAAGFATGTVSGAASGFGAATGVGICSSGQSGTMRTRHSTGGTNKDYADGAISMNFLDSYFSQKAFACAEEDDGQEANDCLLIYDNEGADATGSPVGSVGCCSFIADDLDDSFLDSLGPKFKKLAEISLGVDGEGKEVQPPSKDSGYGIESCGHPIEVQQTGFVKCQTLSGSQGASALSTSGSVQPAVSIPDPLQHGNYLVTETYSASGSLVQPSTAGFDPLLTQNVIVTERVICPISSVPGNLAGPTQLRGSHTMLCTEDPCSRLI
* hit, by the source's call. The list is not random: actives were taken first. Their share in the collection is about 1.7%.

Screening COc1cc(S(=O)(=O)n2nc(C)cc2C)c(OC)cc1Cl returned Neddyl block -1, Efflux pump mplx 0, Arr AP2 block 1 and DSG3 Ab inh 84.
Screening O=C(Cc1ccccc1)NCc1n[nH]c(=S)n1-c1ccccc1 returned Neddyl block 8, Efflux pump mplx 0, Arr AP2 block 30 and DSG3 Ab inh 12*.
CCOc1ccc(NC(=S)N2CCN(S(=O)(=O)c3ccc(C)cc3)CC2)cc1 was read as Neddyl block -6, Efflux pump mplx 0, Arr AP2 block 6 and DSG3 Ab inh 107.
O=C1NC(=O)/C(=C\c2ccc(OCc3cccc([N+](=O)[O-])c3)cc2)N1 was read as Neddyl block 2, Efflux pump mplx 0, Arr AP2 block 23 and DSG3 Ab inh 121.
For Cc1nc(Nc2ccncc2)c2oc3ccccc3c2n1 the results were Neddyl block 31, Efflux pump mplx 0, Arr AP2 block 17 and DSG3 Ab inh 101.
O=C(/C=C/c1cccc(F)c1)Nc1cc(S(=O)(=O)N2CCOCC2)ccc1N1CCCC1 was read as Neddyl block 1, Efflux pump mplx 0, Arr AP2 block 17 and DSG3 Ab inh -24*.
For COc1cc2nc(N3CCN(C(=O)[C@H]4COc5ccccc5O4)CC3)nc(N)c2cc1OC the results were Efflux pump mplx 0 and Arr AP2 block 2.
For O=CC(O)C1OC(=O)C(O)C1O (centres undefined) the results were Neddyl block 5, Arr AP2 block 4 and DSG3 Ab inh 86*.
`COCC(=O)NNC(=O)c1ccc(OC)cc1` gave Neddyl block 0, Efflux pump mplx 0, Arr AP2 block 6 and DSG3 Ab inh 97.
COc1ccc(-c2csc(Nc3ccc(S(N)(=O)=O)cc3)n2)cc1 was read as Neddyl block 14, Efflux pump mplx 0, Arr AP2 block 2 and DSG3 Ab inh 88*.
For O=C(NCC1CCCO1)c1cc(S(=O)(=O)Nc2ccc(Br)cc2)ccc1Cl (centres undefined) the results were Neddyl block -2, Efflux pump mplx 0, Arr AP2 block 8 and DSG3 Ab inh 103.
Cc1ccc(-c2cc(-c3ccc(F)cc3)c(C#N)c(N)n2)o1 was read as Neddyl block 53*, Efflux pump mplx 0, Arr AP2 block 19 and DSG3 Ab inh 87.
Cc1ccc(NC(=O)c2cc(S(=O)(=O)N3CCCC3)cn2C)cc1C was read as Neddyl block 11, Efflux pump mplx 0, Arr AP2 block 3 and DSG3 Ab inh 18*.
Screening CCCCN(CC)C(=O)c1cc2c(=O)n3cccc(C)c3nc2s1 returned Neddyl block 62*, Efflux pump mplx 0, Arr AP2 block 13 and DSG3 Ab inh 92.
CCCCN1C=C(C(=O)OC)C(c2ccccc2C(F)(F)F)C(C(=O)OC)=C1 was read as Neddyl block 33, Efflux pump mplx 0, Arr AP2 block 3 and DSG3 Ab inh -28*.
`O=c1ccc2cc3c([nH]c4ccc(Br)cc43)oc-2c1O` gave Neddyl block -34, Efflux pump mplx 0, Arr AP2 block 72* and DSG3 Ab inh 70.
For Cc1ccc(C)c(S(=O)(=O)Nc2ccc3oc(C)c(C(=O)O)c3c2)c1 the results were Neddyl block 12, Efflux pump mplx 0, Arr AP2 block -9 and DSG3 Ab inh 85*.
`O=C1CC2(CCN(C(=O)c3ccc(Br)cc3)CC2)Oc2ccccc21` gave Neddyl block 27, Efflux pump mplx 0, Arr AP2 block -3 and DSG3 Ab inh 99.
For COc1ccccc1N1CCN(C2=NS(=O)(=O)c3ccccc32)CC1 the results were Neddyl block -2, Efflux pump mplx 0, Arr AP2 block 11 and DSG3 Ab inh 80.
Screening Fc1ccc(-n2c(Cn3nnc4ccccc43)n[nH]c2=S)cc1 returned Neddyl block -1, Efflux pump mplx 0, Arr AP2 block -43 and DSG3 Ab inh 99.
NC(=O)c1ccsc1NC(=O)COC(=O)c1cc(=O)[nH]c2ccccc12 was read as Neddyl block 5, Efflux pump mplx 0, Arr AP2 block -2 and DSG3 Ab inh 83*.
Screening N#CCCn1cc(/C=N/O)c(-c2ccc(-c3ccccc3)cc2)n1 returned Neddyl block 4, Efflux pump mplx 0, Arr AP2 block 4 and DSG3 Ab inh 106.
Screening CCN=C1S/C(=C\c2ccc(-c3cccc(C(=O)O)c3)o2)C(=O)N1CC returned Neddyl block 49*, Efflux pump mplx 0, Arr AP2 block 13 and DSG3 Ab inh 99.
CN(C)S(=O)(=O)c1cccc(-n2sc3ccccc3c2=O)c1 was read as Neddyl block -48, Efflux pump mplx 136*, Arr AP2 block 20 and DSG3 Ab inh 29*.
`Cc1ccc(NS(=O)(=O)c2cccc(C(=O)NCC3(N(C)C)CCCCC3)c2)cc1` gave Neddyl block -4, Efflux pump mplx 0, Arr AP2 block -5 and DSG3 Ab inh 107.
Screening CC(=O)c1c[nH]c(C(=O)NCc2ccccc2Cl)c1 returned Neddyl block 0, Efflux pump mplx 0, Arr AP2 block 11 and DSG3 Ab inh 108.
For Cc1[nH]c2ccccc2c1C(=O)C(C)OC(=O)c1ccccc1NCCO (centres undefined) the results were Neddyl block 54*, Efflux pump mplx 0, Arr AP2 block -2 and DSG3 Ab inh 108.
Screening CN(Cc1nc2ccccc2c(=O)[nH]1)C(=O)c1cccc(S(=O)(=O)N2CCc3ccccc32)c1 returned Neddyl block 15, Efflux pump mplx 0, Arr AP2 block 6 and DSG3 Ab inh 105.
For COc1ccc(NC(=O)CSc2nnnn2Cc2ccccc2)cc1 the results were Neddyl block -1, Efflux pump mplx 0, Arr AP2 block -7 and DSG3 Ab inh 65*.
Screening CCOc1ccc(S(=O)(=O)N2CCN(C(=O)c3ccccc3Cc3ccccc3)CC2)cc1 returned Neddyl block 3, Efflux pump mplx 0, Arr AP2 block 3 and DSG3 Ab inh 80*.
CC1=C/C(=C\c2ccc(Br)o2)C(=O)O1 was read as Neddyl block -1, Efflux pump mplx 0, Arr AP2 block 1 and DSG3 Ab inh 84.
COc1ccc(C(C(=O)NCc2ccccc2)N(C(=O)c2snc(C(N)=O)c2N)c2ccccc2OC)cc1OC (centres undefined) was read as Neddyl block 53*, Efflux pump mplx 0, Arr AP2 block 18 and DSG3 Ab inh 116.
`O=C(NCc1ccco1)c1cccn2c(=O)c3sccc3nc12` gave Neddyl block 55*, Efflux pump mplx 0, Arr AP2 block -3 and DSG3 Ab inh 98.
`O=C(/C=C/c1cccs1)N1CCC2(CC1)Oc1ccc(F)cc1C(=O)C21CC(c2ccc(Cl)cc2)=NO1` (centres undefined) gave Neddyl block -5, Efflux pump mplx 0, Arr AP2 block 6 and DSG3 Ab inh 99.
Screening Cc1ccccc1NC(=O)COC(=O)CCC(=O)c1cccs1 returned Neddyl block -3, Arr AP2 block -5 and DSG3 Ab inh 98.
Screening O=c1c2ccccc2nc2n1CCCN2 returned Neddyl block 52*, Efflux pump mplx 0, Arr AP2 block 36 and DSG3 Ab inh 104.

Bioassay records (PubChem BioAssay)
